In article PMC4926610 (Journal of natural products, 2016):
Entries after “also recorded” stand apart in the source; their conditions may differ.

Key:
p97 = p97 (Homo sapiens, UniProt P55072); type: biochemical; conditions: 100.0 μM compound, 1.0 μM p97, 6 h at 21 °C, then dialysis; Figure 6B
Procedure, shortened: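 Dialysed into assay buffer, fresh buffer 3 times every 2 h. ATPase started with 2.0 mM ATP; aliquots every 10 min up to 1 h into malachite green, citrate-quenched, OD660 converted to phosphate via standard curve, plotted against time.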

chaperonin GroEL = chaperonin GroEL (Escherichia coli, UniProt P0A6F5); test: Malachite green ATPase assay, GroEL; type: biochemical
p97-cys0 = p97-cys0 (Homo sapiens, UniProt P55072); test: Malachite green ATPase assay, cysteineless p97; type: biochemical; conditions: Figure 6A
p97-C209A = p97-C209A (Homo sapiens, UniProt P55072, C209A); test: biochemical
[1] = target: type I AAA+ chaperone ClpX (Escherichia coli, UniProt P0A6H1); test: Malachite green ATPase assay, ClpX; type: biochemical
p97 (wt-p97) = p97 (wt-p97) (Homo sapiens, UniProt P55072); test: Malachite green assay for p97 ATPase activity; type: biochemical
Procedure, shortened: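 Hydrolysis started with 2.0 mM ATP at 37 °C. Aliquots taken at 2, 4, 6, 8 and 10 min were quenched in malachite green/ammonium molybdate/HCl/Tween 20 reagent. IC50 was taken from dose–response curves.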

[2] = target: N-ethylmaleimide sensitive factor (NSF) (Homo sapiens, UniProt P46459); test: Malachite green ATPase assay, NSF; type: biochemical
[3] = system: HEK293 cells stably expressing Ub^G76 VGFP; test: Ub^G76 VGFP ubiquitin fusion degradation; type: cell-based, human; conditions: 10.0, 20.0 and 50.0 μM
Procedure, shortened: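 Stable reporter HEK293 lines seeded at 2 × 10^6 cells in phenol-red free DMEM plus 10% FBS, grown 18 h at 37 °C under 5% CO2. Then treated with 10.0, 20.0 or 50.0 μM test compound (0.1% final DMSO). DMSO 0.1% negative control and MG132 10.0 μM positive control were included. GFP-positive cells counted by flow cytometry: 488 nm excitation, 530/30 emission, 10 000 events gated on FSC/SSC.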

[4] = isolated from Rhodotorula glutinis T-110; cited from earlier work

Chain of p97 (wt-p97) (P55072 whole entry): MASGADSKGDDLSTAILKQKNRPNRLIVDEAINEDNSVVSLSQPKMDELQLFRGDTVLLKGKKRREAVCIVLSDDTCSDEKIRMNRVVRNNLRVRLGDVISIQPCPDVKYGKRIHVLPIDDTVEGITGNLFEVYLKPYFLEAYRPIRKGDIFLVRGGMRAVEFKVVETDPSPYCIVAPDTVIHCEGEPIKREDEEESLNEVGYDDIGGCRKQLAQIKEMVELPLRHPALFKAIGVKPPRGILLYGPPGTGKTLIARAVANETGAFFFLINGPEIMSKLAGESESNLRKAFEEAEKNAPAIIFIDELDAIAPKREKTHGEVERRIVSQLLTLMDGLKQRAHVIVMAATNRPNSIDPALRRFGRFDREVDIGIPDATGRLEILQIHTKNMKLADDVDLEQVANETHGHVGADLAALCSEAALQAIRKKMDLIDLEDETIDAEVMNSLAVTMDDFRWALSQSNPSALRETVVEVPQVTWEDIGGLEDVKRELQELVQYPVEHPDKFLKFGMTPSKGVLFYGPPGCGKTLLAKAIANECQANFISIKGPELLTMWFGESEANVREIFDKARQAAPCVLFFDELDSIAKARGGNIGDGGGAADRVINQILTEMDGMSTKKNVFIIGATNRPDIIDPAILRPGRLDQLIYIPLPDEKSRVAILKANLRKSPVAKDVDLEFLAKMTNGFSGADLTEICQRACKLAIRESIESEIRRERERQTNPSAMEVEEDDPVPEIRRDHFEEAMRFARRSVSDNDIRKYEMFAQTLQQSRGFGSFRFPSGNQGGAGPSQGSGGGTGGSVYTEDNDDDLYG
Chain of p97 (P55072 whole entry): as above
Chain of type I AAA+ chaperone ClpX (P0A6H1 whole entry): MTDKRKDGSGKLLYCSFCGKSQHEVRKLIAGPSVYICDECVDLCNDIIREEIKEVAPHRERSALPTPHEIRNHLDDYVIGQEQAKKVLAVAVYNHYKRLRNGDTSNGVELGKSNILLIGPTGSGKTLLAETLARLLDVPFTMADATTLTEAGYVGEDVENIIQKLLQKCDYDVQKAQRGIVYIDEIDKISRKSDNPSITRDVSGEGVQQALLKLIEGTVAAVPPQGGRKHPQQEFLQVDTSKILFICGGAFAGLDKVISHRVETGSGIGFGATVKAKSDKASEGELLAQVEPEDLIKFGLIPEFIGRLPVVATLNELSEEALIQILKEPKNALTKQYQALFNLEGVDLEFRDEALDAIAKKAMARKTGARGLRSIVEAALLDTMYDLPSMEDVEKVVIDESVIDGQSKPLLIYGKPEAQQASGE
Chain of p97-cys0 (P55072 2-806): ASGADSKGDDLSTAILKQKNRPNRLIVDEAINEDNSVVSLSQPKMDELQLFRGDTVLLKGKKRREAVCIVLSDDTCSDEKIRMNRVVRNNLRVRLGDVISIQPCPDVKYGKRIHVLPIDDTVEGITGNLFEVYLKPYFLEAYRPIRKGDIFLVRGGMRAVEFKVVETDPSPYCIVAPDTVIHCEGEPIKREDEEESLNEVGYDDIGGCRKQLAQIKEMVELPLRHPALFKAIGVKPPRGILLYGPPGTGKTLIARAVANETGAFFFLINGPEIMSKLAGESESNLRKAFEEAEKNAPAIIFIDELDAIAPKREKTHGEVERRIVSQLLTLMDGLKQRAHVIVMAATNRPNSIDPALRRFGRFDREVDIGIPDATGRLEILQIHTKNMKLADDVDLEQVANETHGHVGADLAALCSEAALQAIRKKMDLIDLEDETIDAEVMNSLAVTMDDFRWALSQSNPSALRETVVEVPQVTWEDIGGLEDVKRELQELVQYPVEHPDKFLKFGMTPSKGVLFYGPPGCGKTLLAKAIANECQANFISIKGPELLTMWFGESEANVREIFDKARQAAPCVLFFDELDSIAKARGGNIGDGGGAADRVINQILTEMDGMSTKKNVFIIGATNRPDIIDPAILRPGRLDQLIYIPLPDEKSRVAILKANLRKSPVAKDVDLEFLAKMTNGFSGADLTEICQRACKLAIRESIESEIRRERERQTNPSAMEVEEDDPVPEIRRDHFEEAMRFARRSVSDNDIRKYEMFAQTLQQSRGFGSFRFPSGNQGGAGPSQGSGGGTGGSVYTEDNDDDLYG
Chain of N-ethylmaleimide sensitive factor (NSF) (P46459 whole entry, species assumed, the tested form may be a part): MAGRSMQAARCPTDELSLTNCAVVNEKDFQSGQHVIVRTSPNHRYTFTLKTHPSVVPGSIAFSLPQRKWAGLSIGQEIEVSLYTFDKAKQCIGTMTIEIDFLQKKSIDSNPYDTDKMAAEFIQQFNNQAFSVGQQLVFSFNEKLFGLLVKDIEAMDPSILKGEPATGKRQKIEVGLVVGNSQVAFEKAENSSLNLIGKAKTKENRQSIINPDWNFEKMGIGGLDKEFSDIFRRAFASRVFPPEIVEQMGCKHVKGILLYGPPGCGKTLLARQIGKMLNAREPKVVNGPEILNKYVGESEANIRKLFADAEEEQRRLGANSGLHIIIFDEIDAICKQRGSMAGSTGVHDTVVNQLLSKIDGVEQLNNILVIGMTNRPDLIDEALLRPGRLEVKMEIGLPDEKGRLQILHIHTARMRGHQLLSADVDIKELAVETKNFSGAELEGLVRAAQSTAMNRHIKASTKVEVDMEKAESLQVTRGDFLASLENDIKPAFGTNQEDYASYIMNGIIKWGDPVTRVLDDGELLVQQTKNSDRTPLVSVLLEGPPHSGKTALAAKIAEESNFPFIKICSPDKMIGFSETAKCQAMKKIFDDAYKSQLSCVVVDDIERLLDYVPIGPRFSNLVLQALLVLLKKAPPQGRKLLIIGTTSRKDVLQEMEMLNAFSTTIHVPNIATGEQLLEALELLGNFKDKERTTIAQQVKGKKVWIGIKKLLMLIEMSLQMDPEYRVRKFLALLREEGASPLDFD
Chain of p97-C209A (P55072 whole entry C209A): as the sequence (P55072 whole entry) above, with C209A counted along it
Chain of chaperonin GroEL (P0A6F5 whole entry): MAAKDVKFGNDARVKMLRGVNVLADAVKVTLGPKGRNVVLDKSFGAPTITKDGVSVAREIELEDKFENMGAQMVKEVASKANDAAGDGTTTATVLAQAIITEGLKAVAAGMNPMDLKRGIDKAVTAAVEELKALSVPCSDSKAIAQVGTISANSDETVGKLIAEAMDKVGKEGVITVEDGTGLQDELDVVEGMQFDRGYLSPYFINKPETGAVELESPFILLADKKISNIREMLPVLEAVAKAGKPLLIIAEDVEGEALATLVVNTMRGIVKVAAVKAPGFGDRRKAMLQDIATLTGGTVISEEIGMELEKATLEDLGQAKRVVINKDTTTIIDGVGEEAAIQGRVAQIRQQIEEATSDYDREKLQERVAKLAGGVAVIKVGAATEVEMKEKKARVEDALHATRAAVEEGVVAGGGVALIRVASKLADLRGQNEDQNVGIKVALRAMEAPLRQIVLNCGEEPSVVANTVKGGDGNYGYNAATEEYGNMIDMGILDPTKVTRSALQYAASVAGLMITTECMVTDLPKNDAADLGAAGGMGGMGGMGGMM

In the case of `C[C@H]1CCC/C=C/C(=O)c2c(O)cc(O)cc2CC(=O)O1` [dehydrocurvularin, reference compound], the “inhibition of p97 ATPase after extensive dialysis (reversibility)” value (p97) is reported as “continued inhibition even after extensive dialysis”.

With `C=C1OC(=O)C2(C1=O)[C@H](/C=C/C=C/CCC)C=C[C@@H](O)[C@@H]2O` (mixture of isomers) [compound 2, oxaspirol B] the IC50 (chaperonin GroEL) was greater than 200 µM, the “activity against cysteine-less p97 variant Cys0 (in words)” value (p97-cys0) was “no activity” and the IC50 (p97-C209A) was 18 ± 4.7 µM. For the same compound, the IC50 [1] was greater than 200 µM, the “effect of ATP concentration on IC50 of p97 inhibition” value (p97 (wt-p97); data not shown) was “no effect” and the “p97 ATPase inhibitory activity (in words)” value (p97 (wt-p97); malachite green-based ATPase assay) was “moderate; also recorded: showed activity”. The IC50 [2] was greater than 200 µM, the “inhibition of p97 ATPase after extensive dialysis (reversibility)” value (p97) was “No inhibition of p97 was evident after extensive dialysis; also recorded: p97 ATPase activity is restored” and the “rescue of Ub^G76 VGFP reporter (number of GFP positive cells by FACS)” value [3] was “dose-dependent inhibition of GFP fluorescence loss; also recorded: rescued in the presence of 2 in a dose-dependent manner”.

For `CCCC=CC=C[C@@H]1C=C[C@@H](O)[C@H](O)[C@]12C(=O)OC(C)[C@@H]2O` (stereo partly drawn) [compound 1, (4R,5R,6R,9R,10R)-6-(hepta-1,3-dien)yl-4,9,10-trihydroxy-3-methyl-2-oxaspiro[4,5]dec-7-en-1-one], the “antibacterial activity (in words)” value [4] is given as “weakly active”.

`C=C1OC(=O)[C@]2(C1=O)[C@H](/C=C/C=C/CCC)C=C[C@@H](OC(C)=O)[C@@H]2OC(C)=O` (single isomer, unassigned; isomer 5a) [5a, 9,10-Diacetyloxaspirol B Isomer 5a] showed an IC50 (p97 (wt-p97)) greater than 200 µM.

With `C=C1OC(=O)[C@@]2(C1=O)[C@H](/C=C/C=C/CCC)C=C[C@@H](OC(C)=O)[C@@H]2OC(C)=O` (single isomer, unassigned; isomer 5b) [5b, 9,10-Diacetyloxaspirol B Isomer 5b] the IC50 (p97 (wt-p97)) was greater than 200 µM.
